# Experimental data taken from ChEMBL document CHEMBL5390308, “Stapling Amantadine to Melanostatin Neuropeptide: Discovery of Potent Positive Allosteric Modulators of the D2 Receptors” (ACS Med Chem Lett, 2023).
# The source made the active and inactive calls. No cut-off for these calls is given here. Where a SMILES comes first, the peptide text is derived from it.
# How the values were obtained:
# [1] = Neurotoxicity in human SH-SY5Y cells at 125 uM incubated for 48 hrs by MTT assay relative to control; assay type: functional
# Procedure, shortened: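 SH-SY5Y cells pre-differentiated 6 days with retinoic acid and TPA. 6-OHDA freshly prepared in sterile PBS, tested at 125 μM for 48 h; DMSO-solubilised test agents were run alongside (DMSO 0.5% final). Viability read by MTT reduction, expressed as % of control. 14–16 wells, 4 independent experiments; ANOVA with Tukey post hoc versus control.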
# D(2) dopamine receptor [2] = molecular target: T1, D(2) dopamine receptor (Homo sapiens, UniProt P14416); assay: (§1) Positive allosteric modulator activity at human dopamine D2 receptor expressed in CHO cells assessed as reduction in forskolin-stimulated cAMP level by measuring maximum efficacy at 10 nM preincubated for 10 mins followed by forskolin addition measured after 5 mins in presence of dopamine by HTRF assay relative to control; assay type: functional, cell-based; design: scale not given: the % may be the effect or the level left; details: time 15.0 min
# Procedure, shortened: (§2)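 CHO cells expressing human D2R, assayed in the presence of 0.1 μM dopamine. Compounds screened between 0.01 nM and 10 μM. Inhibition of forskolin-stimulated cAMP measured by HTRF and expressed as % increase over the 0.1 μM dopamine effect. Mean ± SD of three independent measurements; Student's t-test, p < 0.05.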
# D(2) dopamine receptor [3] = molecular target: T1, D(2) dopamine receptor; assay: as §1, with “at 1” for “at 10”; assay type: functional, cell-based; details: filed as positive allosteric modulator, time 15.0 min
# Procedure, shortened: (§3)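 Dopamine concentration–response curves run alone or with a fixed compound concentration (0.01 or 1 nM) in human D2R-expressing CHO cells. Forskolin-stimulated cAMP inhibition read by HTRF. Dopamine EC50 and Emax derived from the curves. Three independent experiments in duplicate, mean ± SD.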
# D(2) dopamine receptor [4] = molecular target: T1, D(2) dopamine receptor; assay: (§4) Positive allosteric modulator activity at human dopamine D2 receptor expressed in CHO cells assessed as fold increase in dopamine potentiation by measuring reduction of forskolin-stimulated cAMP level at 1 nM preincubated for 10 mins followed by forskolin addition measured after 5 mins in presence of dopamine by HTRF assay; assay type: functional, cell-based; details: filed as positive allosteric modulator, time 15.0 min
# Procedure, shortened: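 CHO cells stably expressing human D2R. Dopamine concentration–response curves were run with or without modulator at a fixed concentration. D2R activation was read as inhibition of forskolin-stimulated cAMP accumulation by HTRF. The fold shift was derived from DA EC50 values, with Emax also fitted. Three independent experiments, each in duplicate, mean ± SD.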
# [5] = Lipophilicity, logP of the compound in Octan-1-ol/water by shake-flask method; assay type: physicochemical
# D(2) dopamine receptor [6] = molecular target: T1, D(2) dopamine receptor; assay: (§5) Positive allosteric modulator activity at human dopamine D2 receptor expressed in CHO cells assessed as reduction in forskolin-stimulated cAMP level at 0.01 nM preincubated for 10 mins followed by forskolin addition measured after 5 mins in presence of dopamine by HTRF assay; assay type: functional, cell-based; details: time 15.0 min; procedure, shortened: as §2
# [7] = Neurotoxicity in human SH-SY5Y cells at 200 uM incubated for 48 hrs by MTT assay relative to control; assay type: functional
# Procedure, shortened: (§6)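 SH-SY5Y neuroblastoma cells differentiated 6 days with retinoic acid and TPA. Exposed 48 h to compound at 200 μM dissolved in DMSO (0.5% final), with 6-OHDA at 125 μM in PBS as positive control. MTT reduction read-out as % of control. 14–16 wells from 4 independent experiments, mean ± SD; ANOVA with Tukey post hoc test.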
# D(2) dopamine receptor [8] = molecular target: T1, D(2) dopamine receptor; assay: Positive allosteric modulator activity at human dopamine D2 receptor expressed in CHO cells assessed as reduction in forskolin-stimulated cAMP level at 1 nM preincubated for 10 mins followed by forskolin addition measured after 5 mins in presence of dopamine by HTRF assay; assay type: functional, cell-based; details: time 15.0 min; procedure, shortened: as §3
# D(2) dopamine receptor [9] = molecular target: T1, D(2) dopamine receptor; assay: Positive allosteric modulator activity at human dopamine D2 receptor expressed in CHO cells assessed as reduction in forskolin-stimulated cAMP level at 0.01 nM preincubated for 10 mins followed by forskolin addition measured after 5 mins in presence of dopamine by HTRF assay relative to control; assay type: functional, cell-based; design: scale not given: the % may be the effect or the level left; details: time 15.0 min; procedure, shortened: as §2
# D(2) dopamine receptor [10] = molecular target: T1, D(2) dopamine receptor; assay: as §4, with “at 0.01” for “at 1”; assay type: functional, cell-based; details: filed as positive allosteric modulator, time 15.0 min; procedure, shortened: as §3
# SH-SY5Y = assay: Neurotoxicity in human SH-SY5Y cells at 200 uM incubated for 48 hrs by MTT assay; assay type: functional, cell-based; procedure, shortened: as §6
# D(2) dopamine receptor [11] = molecular target: T1, D(2) dopamine receptor; assay: as §5, with “level” for “level at 0.01 nM”, “assay (reference value: 87.08 +/- 24.87 nM)” for “assay”; assay type: functional, cell-based; procedure, shortened: as §3
# D(2) dopamine receptor [12] = molecular target: T1, D(2) dopamine receptor; assay: Agonist activity at human dopamine D2 receptor expressed in CHO cells assessed as reduction in forskolin-stimulated cAMP level at 1 to 1000 nM preincubated for 10 mins followed by forskolin addition measured after 5 mins by HTRF assay; assay type: functional, cell-based; details: dose 1-1000 nM, time 15.0 min
# Procedure, shortened: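 Agonist mode, without dopamine, in CHO cells expressing human D2R. Compound tested at 1 nM to 1 μM, with dopamine as positive control. Read-out is inhibition of forskolin-stimulated cAMP accumulation by HTRF. Mean ± standard deviation of three independent measurements.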
# D(2) dopamine receptor [13] = molecular target: T1, D(2) dopamine receptor; assay: as §1, with “at 0.01” for “at 10”; assay type: functional, cell-based; details: filed as positive allosteric modulator, time 15.0 min; procedure, shortened: as §3
# T1 sequence (P14416 whole entry): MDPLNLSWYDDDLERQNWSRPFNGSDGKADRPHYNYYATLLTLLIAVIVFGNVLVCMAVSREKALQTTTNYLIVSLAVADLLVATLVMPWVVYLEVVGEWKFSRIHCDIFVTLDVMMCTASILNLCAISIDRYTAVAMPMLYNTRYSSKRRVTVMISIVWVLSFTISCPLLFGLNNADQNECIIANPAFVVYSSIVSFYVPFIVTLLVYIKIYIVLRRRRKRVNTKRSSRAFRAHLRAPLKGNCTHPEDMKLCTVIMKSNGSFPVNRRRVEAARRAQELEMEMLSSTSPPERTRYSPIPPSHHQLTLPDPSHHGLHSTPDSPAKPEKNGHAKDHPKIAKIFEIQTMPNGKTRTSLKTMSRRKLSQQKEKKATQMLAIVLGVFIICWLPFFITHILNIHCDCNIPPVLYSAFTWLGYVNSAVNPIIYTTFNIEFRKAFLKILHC
Activity (D(2) dopamine receptor [2]) [%],Emax (D(2) dopamine receptor [3]) [%],fold change (FC) (D(2) dopamine receptor [4]),logP [5],Activity (D(2) dopamine receptor [6]),Activity (D(2) dopamine receptor [8]),Activity (D(2) dopamine receptor [9]) [%],fold change (FC) (D(2) dopamine receptor [10]),EC50 (D(2) dopamine receptor [11]) [nM],Activity (D(2) dopamine receptor [12]),Emax (D(2) dopamine receptor [13]) [%],Compound,Activity [1] [%],Activity [7] [%],Activity (SH-SY5Y)
–,–,–,–,–,–,–,–,–,–,–,NCCc1cc(O)c(O)cc1O [OXIDOPAMINE],58.27,–,–
31.9,100,3.7,-0.56,inactive,–,–,–,–,–,–,CC(C)C[C@H](NC(=O)[C@@H]1CCCN1)C(=O)NCC(N)=O (H-Pro-Leu-Gly-NH2),–,94.09,–
–,–,–,–,–,inactive,10.3,3.3,26.4,inactive,100,CC(C)C[C@H](NC(=O)[C@@H]1CCCN1)C(=O)NCC(=O)NC12CC3CC(CC(C3)C1)C2,–,–,inactive
–,–,–,2.62,–,inactive,15.3,4.9,17.8,inactive,100,CC(C)C[C@H](NC(=O)[C@@H]1CCCN1C(=O)OC(C)(C)C)C(=O)NCC(=O)NC12CC3CC(CC(C3)C1)C2,–,89.73,–
